Experimental data published in ChEMBL document CHEMBL4014350, “Alkoxyurea-Based Histone Deacetylase Inhibitors Increase Cisplatin Potency in Chemoresistant Cancer Cell Lines” (J Med Chem, 2017).
The source made the active and inactive calls. The calls are words filed in the database; no cut-off is given here.

Tests used:
[1] = system: CAL-27; assay: Potentiation of 0.316 uM cisplatin-induced cytotoxicity against human CAL27 cells assessed as decrease in cell viability by measuring combination index at 500 uM preincubated for 48 hrs followed by cisplatin treatment measured after 72 hrs by MTT assay; format: functional; conditions: in the assay text read “at 500 nM” for “at 500 uM”
Outline: (§1)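 Cal27 and cisplatin-resistant Cal27CisR cells were preincubated with the HDAC inhibitor for 48 h, then given cisplatin in combination. Viability was read by MTT after 72 h. The combination index was computed by the Chou–Talalay method: CI > 1 is antagonism, CI = 1 is additive, and CI < 0.9 is synergism. Points with fraction affected below 0.20 were flagged.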

[2] = biological target: T1, Histone deacetylase 1/6 (Homo sapiens) (UniProt Q13547+Q9UBN7); assay: Inhibition of HDAC1/HDAC6 in human Cal27CisR cells assessed as potentiation of 10 uM cisplatin-induced cytotoxicity by measuring combination index at 100 uM preincubated for 48 hrs followed by cisplatin treatment measured after 72 hrs by MTT assay; format: cell-based
T1 sequence (Q13547 whole entry, looked up): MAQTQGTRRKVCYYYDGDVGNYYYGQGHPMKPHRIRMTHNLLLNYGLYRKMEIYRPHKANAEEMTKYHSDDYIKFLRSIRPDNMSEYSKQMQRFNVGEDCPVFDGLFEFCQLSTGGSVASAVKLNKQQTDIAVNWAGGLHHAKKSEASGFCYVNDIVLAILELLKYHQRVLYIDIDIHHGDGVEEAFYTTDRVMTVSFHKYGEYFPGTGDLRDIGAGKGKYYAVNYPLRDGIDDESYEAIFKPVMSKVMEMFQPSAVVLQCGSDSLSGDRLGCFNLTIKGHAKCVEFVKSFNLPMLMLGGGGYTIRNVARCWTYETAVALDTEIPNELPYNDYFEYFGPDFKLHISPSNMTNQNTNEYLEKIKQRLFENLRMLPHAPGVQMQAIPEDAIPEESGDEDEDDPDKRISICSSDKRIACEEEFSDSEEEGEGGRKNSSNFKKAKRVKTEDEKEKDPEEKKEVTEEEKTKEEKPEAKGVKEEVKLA
T1 sequence (Q9UBN7 whole entry, looked up): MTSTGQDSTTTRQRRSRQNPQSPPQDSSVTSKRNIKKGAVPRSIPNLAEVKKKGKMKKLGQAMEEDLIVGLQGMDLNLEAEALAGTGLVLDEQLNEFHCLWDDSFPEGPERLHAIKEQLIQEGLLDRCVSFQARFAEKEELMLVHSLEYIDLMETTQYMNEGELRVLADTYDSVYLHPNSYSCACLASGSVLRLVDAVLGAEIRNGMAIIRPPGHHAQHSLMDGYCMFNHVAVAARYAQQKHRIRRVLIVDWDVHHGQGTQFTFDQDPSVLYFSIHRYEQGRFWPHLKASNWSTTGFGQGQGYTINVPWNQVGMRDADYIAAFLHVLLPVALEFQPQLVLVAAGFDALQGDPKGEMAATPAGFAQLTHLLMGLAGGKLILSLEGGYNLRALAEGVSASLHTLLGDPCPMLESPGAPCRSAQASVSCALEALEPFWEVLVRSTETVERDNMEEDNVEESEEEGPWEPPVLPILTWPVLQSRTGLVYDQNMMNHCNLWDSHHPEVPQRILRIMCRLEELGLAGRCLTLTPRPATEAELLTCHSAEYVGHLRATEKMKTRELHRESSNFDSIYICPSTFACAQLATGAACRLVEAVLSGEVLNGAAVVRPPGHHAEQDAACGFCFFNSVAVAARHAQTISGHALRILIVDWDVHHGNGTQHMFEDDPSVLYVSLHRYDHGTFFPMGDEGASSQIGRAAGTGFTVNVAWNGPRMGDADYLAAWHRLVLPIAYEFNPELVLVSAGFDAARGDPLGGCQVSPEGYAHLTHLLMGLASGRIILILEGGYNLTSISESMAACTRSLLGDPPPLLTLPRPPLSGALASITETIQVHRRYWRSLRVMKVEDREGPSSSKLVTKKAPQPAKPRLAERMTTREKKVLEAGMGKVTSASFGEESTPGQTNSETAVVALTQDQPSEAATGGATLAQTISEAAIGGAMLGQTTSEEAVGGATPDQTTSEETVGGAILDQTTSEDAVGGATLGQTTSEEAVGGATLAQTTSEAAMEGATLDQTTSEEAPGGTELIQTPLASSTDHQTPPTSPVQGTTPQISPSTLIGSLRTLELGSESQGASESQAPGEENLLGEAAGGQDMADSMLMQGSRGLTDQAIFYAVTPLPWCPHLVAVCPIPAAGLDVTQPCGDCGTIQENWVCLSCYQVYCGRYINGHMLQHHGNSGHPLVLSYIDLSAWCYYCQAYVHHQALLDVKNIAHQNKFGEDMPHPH
Outline: (§2)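 Cal27CisR cells preincubated 48 h with the HDAC inhibitor, then exposed to cisplatin for 72 h. Viability read by MTT. Combination index calculated by the Chou–Talalay method: CI > 1 antagonism, CI = 1 additive, CI < 0.9 synergism. Points with fraction affected below 0.20 are flagged. Values are the mean of three experiments.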

[3] = system: CAL-27; assay: Potentiation of 2 uM cisplatin-induced cytotoxicity against human CAL27 cells assessed as decrease in cell viability by measuring combination index at 200 uM preincubated for 48 hrs followed by cisplatin treatment measured after 72 hrs by MTT assay; format: functional; conditions: in the assay text read “at 200 nM” for “at 200 uM”
Outline: (§3)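 HDAC inhibitor was added 48 h before cisplatin, then cells were exposed to cisplatin for 72 h and viability was read by MTT assay. Combination index was computed by the Chou–Talalay method: CI > 1 is antagonism, CI = 1 additive, CI < 0.9 synergism. Points with fraction affected below 0.20 were flagged.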

[4] = biological target: T1, Histone deacetylase 1/6 (Homo sapiens); assay: Inhibition of HDAC1/HDAC6 in human Cal27CisR cells assessed as potentiation of 10 uM cisplatin-induced cytotoxicity by measuring combination index at 200 uM preincubated for 48 hrs followed by cisplatin treatment measured after 72 hrs by MTT assay; format: cell-based; outline: as §2
[5] = biological target: T1, Histone deacetylase 1/6 (Homo sapiens); assay: Inhibition of HDAC1/HDAC6 in human Cal27CisR cells assessed as potentiation of 1 uM cisplatin-induced cytotoxicity by measuring combination index at 400 nM preincubated for 48 hrs followed by cisplatin treatment measured after 72 hrs by MTT assay
[6] = system: CAL-27; assay: Potentiation of cisplatin-induced cytotoxicity against human CAL27 cells assessed as decrease in cell viability at 0.5 uM preincubated for 48 hrs followed by cisplatin treatment measured after 72 hrs by MTT assay relative to cisplatin alone; format: functional
Outline: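 Cells were preincubated 48 h with HDAC inhibitor, then cisplatin was added over a concentration range for 72 h, with MTT read-out. Shift factor is cisplatin-alone IC50 divided by combination IC50. Data are mean ± SEM of pooled data from at least three independent experiments, each in triplicate. Significance was by t test (p < 0.05).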

[7] = biological target: T1, Histone deacetylase 1/6 (Homo sapiens); assay: Inhibition of HDAC1/HDAC6 in human Cal27CisR cells assessed as potentiation of 20 uM cisplatin-induced cytotoxicity by measuring combination index at 300 nM preincubated for 48 hrs followed by cisplatin treatment measured after 72 hrs by MTT assay
[8] = biological target: T1, Histone deacetylase 1/6 (Homo sapiens); assay: Inhibition of HDAC1/HDAC6 in human Cal27CisR cells assessed as potentiation of 10 uM cisplatin-induced cytotoxicity by measuring combination index at 300 uM preincubated for 48 hrs followed by cisplatin treatment measured after 72 hrs by MTT assay; format: cell-based; outline: as §2
[9] = system: CAL-27; assay: Potentiation of 5 uM cisplatin-induced cytotoxicity against human CAL27 cells assessed as decrease in cell viability by measuring combination index at 100 uM preincubated for 48 hrs followed by cisplatin treatment measured after 72 hrs by MTT assay; format: functional; conditions: in the assay text read “at 100 nM” for “at 100 uM”; outline: as §3
[10] = system: Cal27CisR; assay: Induction of apoptosis in human Cal27CisR cells at 1 uM for 48 hrs by propidium iodide dye-based flow cytometry; format: functional, cell-based
[11] = system: CAL-27; assay: Potentiation of 5 uM cisplatin-induced cytotoxicity against human CAL27 cells assessed as decrease in cell viability by measuring combination index at 400 uM preincubated for 48 hrs followed by cisplatin treatment measured after 72 hrs by MTT assay; format: functional; conditions: in the assay text read “at 400 nM” for “at 400 uM”; outline: as §3
[12] = system: CAL-27; assay: Potentiation of 1 uM cisplatin-induced cytotoxicity against human CAL27 cells assessed as decrease in cell viability by measuring combination index at 200 uM preincubated for 48 hrs followed by cisplatin treatment measured after 72 hrs by MTT assay; format: functional; outline: as §1
[13] = biological target: T1, Histone deacetylase 1/6 (Homo sapiens); assay: Inhibition of HDAC1/HDAC6 in human Cal27CisR cells assessed as potentiation of 5 uM cisplatin-induced cytotoxicity by measuring combination index at 100 nM preincubated for 48 hrs followed by cisplatin treatment measured after 72 hrs by MTT assay
[14] = biological target: T1, Histone deacetylase 1/6 (Homo sapiens); assay: Inhibition of HDAC1/HDAC6 in human Cal27CisR cells assessed as potentiation of 5 uM cisplatin-induced cytotoxicity by measuring combination index at 300 nM preincubated for 48 hrs followed by cisplatin treatment measured after 72 hrs by MTT assay
[15] = system: CAL-27; assay: Potentiation of 0.5 uM cisplatin-induced cytotoxicity against human CAL27 cells assessed as decrease in cell viability by measuring combination index at 100 uM preincubated for 48 hrs followed by cisplatin treatment measured after 72 hrs by MTT assay; format: functional; conditions: in the assay text read “at 100 nM” for “at 100 uM”; outline: as §1
[16] = system: CAL-27; assay: Potentiation of 0.5 uM cisplatin-induced cytotoxicity against human CAL27 cells assessed as decrease in cell viability by measuring combination index at 200 uM preincubated for 48 hrs followed by cisplatin treatment measured after 72 hrs by MTT assay; format: functional; outline: as §1
[17] = system: CAL-27; assay: Potentiation of 5 uM cisplatin-induced cytotoxicity against human CAL27 cells assessed as decrease in cell viability by measuring combination index at 200 uM preincubated for 48 hrs followed by cisplatin treatment measured after 72 hrs by MTT assay; format: functional; conditions: in the assay text read “at 200 nM” for “at 200 uM”; outline: as §3
[18] = system: CAL-27; assay: Potentiation of 0.316 uM cisplatin-induced cytotoxicity against human CAL27 cells assessed as decrease in cell viability by measuring combination index at 200 uM preincubated for 48 hrs followed by cisplatin treatment measured after 72 hrs by MTT assay; format: functional; conditions: in the assay text read “at 200 nM” for “at 200 uM”; outline: as §1
[19] = system: CAL-27; assay: Induction of apoptosis in human CAL27 cells at 1 uM for 48 hrs by propidium iodide dye-based flow cytometry; format: functional, cell-based
[20] = biological target: T1, Histone deacetylase 1/6 (Homo sapiens); assay: Inhibition of HDAC1/HDAC6 in human Cal27CisR cells assessed as potentiation of 3.16 uM cisplatin-induced cytotoxicity by measuring combination index at 100 uM preincubated for 48 hrs followed by cisplatin treatment measured after 72 hrs by MTT assay; format: cell-based; outline: as §2

SMILES	CI [1]	CI [2]	CI [3]	CI [4]	CI [5]	fold change (FC) [6]	CI [7]	CI [8]	CI [9]	Activity [10]	CI [11]	CI [12]	CI [13]	CI [14]	CI [15]	CI [16]	CI [17]	CI [18]	Activity [19]	CI [20]
COc1cc(NC(=O)NOCCCCCC(=O)NO)c2ncccc2c1	0.86																			
COc1cc(NC(=O)NOCCCCCC(=O)NO)c2nccc(C)c2c1		< 0.2	0.39	0.48	< 0.2	6.1	0.34	0.43	0.5	inactive	0.29	0.76	< 0.2	< 0.2	<0.2	<0.2	0.29	<0.2	inactive	< 0.2
COc1cc(NC(=O)NOCCCCCC(=O)NO)c2nc(OC)cc(C)c2c1	0.79	0.41	0.33	0.21	< 0.2	8.7	0.17	0.18	0.26	inactive	0.36	0.82	0.66	0.25	<0.2	0.96	0.22	<0.2	inactive	0.89
